The results in this text go back to ChEMBL document CHEMBL1136868, “Synthesis of phenylisothiourea derivatives as inhibitors of NO production in LPS activated macrophages” (Bioorg Med Chem Lett, 2009).

One may read the inhibition as the change of the read-out against control, counted positive when it falls. Broadly, the IC50 is the concentration that inhibits the measured activity by half.

Series [1] concerns RAW264.7. Put plainly: Antiinflammatory activity against LPS-stimulated mouse RAW264.7 cells assessed as inhibition of NO production at 50 uM after 20 hrs relative to control. The series is classed as functional. The settings on record: RAW264.7, 20 h. Summed up:
(§1)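 RAW 264.7 cells plated at 1 × 10⁵ cells/mL in 10% FBS–DMEM and grown 24 h, then moved to 1% FBS medium. Cells were stimulated with LPS (1 µg/mL) with or without compound for 20 h. Nitrite accumulated in supernatant was read by Griess reagent (10 min, room temperature, A570). Inhibition is relative to LPS control, n = 3; IC50 given as mean ± SD of three experiments.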

Series [2] relates to RAW264.7. Put plainly: Antiinflammatory activity against LPS-stimulated mouse RAW264.7 cells assessed as inhibition of NO production at 20 uM after 20 hrs relative to control. The series is classed as functional. The settings on record: RAW264.7, 20 h. The method, boiled down:
as §1

In series [3] the test system is RAW264.7. The experiment in a line: Inhibition of iNOS protein expression in LPS-stimulated mouse RAW264.7 cells at 10 uM after 20 hrs by Western blot. In kind it is functional, cell-based. The method, boiled down:
(§2)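 RAW 264.7 cells were exposed to compound for 20 h during LPS (1 µg/mL) activation, then washed and lysed. 20 µg lysate protein was run on 8% SDS-PAGE, blotted to PVDF and probed for iNOS and actin. iNOS band density was normalized to actin; mean ± SD of three independent densitometric analyses.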
(In general: A western blot detects proteins with antibodies after separation by electrophoresis.)

In series [4] the test system is RAW264.7. The experiment in a line: Cytotoxicity against mouse RAW264.7 cells. The series is classed as cell-based.
The subject of series [5] is RAW264.7. Put plainly: Suppression of LPS-induced NF-kappaB p65 subunit translocation into nucleus in mouse RAW264.7 cells assessed as p65 protein level at 10 uM after 30 mins pretreated 30 mins before LPS challenge by Western blot. In kind it is functional, cell-based. Summed up:
(§3)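 Macrophages were pretreated with compound for 30 min, then given LPS (1 µg/mL) for a further 30 min. Nuclear extracts were immunoblotted for p65, with levels normalized to PARP as the loading control.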

For series [6], the system named is RAW264.7. The experiment in a line: Antiinflammatory activity against LPS-stimulated mouse RAW264.7 cells assessed as inhibition of NO production after 20 hrs. In kind it is functional, cell-based. The settings on record: RAW264.7, 20 h. Summed up:
as §1

For series [7], the system named is RAW264.7. The experiment in a line: Antiinflammatory activity against LPS-stimulated mouse RAW264.7 cells assessed as inhibition of NO production at 5 uM after 20 hrs relative to control. In kind it is functional. The note with it: RAW264.7, 20 h. Summed up:
as §1

Series [8] relates to RAW264.7. The experiment in a line: Inhibition of iNOS mRNA expression in LPS-stimulated mouse RAW264.7 cells at 10 uM after 6 hrs by RT-PCR. In kind it is functional, cell-based. Summed up: (§4)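 RAW 264.7 cells (1.8 × 10⁶ per 60 mm dish) were stimulated 6 h with LPS (1 µg/mL) with or without compound. Total RNA was extracted and 2 µg was reverse transcribed with random hexamers. PCR ran 25 cycles (94 °C, 55 °C, 72 °C, 30 s each), and products were resolved on 2% agarose. iNOS was normalized to β-actin; mean ± SD of three densitometric analyses.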

Series [9] deals with RAW264.7. Put plainly: Inhibition of iNOS mRNA expression in LPS-stimulated mouse RAW264.7 cells at 5 uM after 6 hrs by RT-PCR. The series is classed as functional, cell-based. The method, boiled down:
as §4

Series [10] relates to RAW264.7. The experiment in a line: Suppression of LPS-induced NF-kappaB p65 subunit translocation into nucleus in mouse RAW264.7 cells assessed as p65 protein level at 5 uM after 30 mins pretreated 30 mins before LPS challenge by Western blot. In kind it is functional, cell-based. Summed up: as §3
The test system of series [11] is RAW264.7. Put plainly: Inhibition of iNOS protein expression in LPS-stimulated mouse RAW264.7 cells at 5 uM after 20 hrs by Western blot. The settings on record: RAW264.7, 20 h. The series is classed as functional. Summed up: as §2
A short description of series [12]: Peroxynitrite radical scavenging activity assessed as dihydrohodamine 123 product by cell free assay. Summed up:
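In a cell-free system, oxidation of dihydrorhodamine 123 by authentic peroxynitrite was monitored by fluorescence.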

Molecules are shown by their SMILES. Active and inactive are the calls of the source. The rule behind the calls is not given here. Some results are limits rather than exact numbers.

For `CCNC(=S)Nc1ccc(C)cc1`, the inhibition at 50 µM in the series on RAW264.7 [1] worked out at 14%. Besides, the inhibition at 20 µM in the series with RAW264.7 [2] was less than 10%.
In the case of `CCN/C(=N/c1ccc(OCCn2c3ccccc3c3ccccc32)cc1)SC`, the “iNOS protein expression inhibition” value in the series on RAW264.7 [3] is “Active”. In the series on RAW264.7 [4], the Activity entry is “Non-toxic”. Moreover, the outcome in the series with RAW264.7 [5] was Active. Moreover, in the series with RAW264.7 [1], the inhibition at 50 µM came to 100%. The inhibition at 20 µM in the series with RAW264.7 [2] stood at 99%. Further, in the series with RAW264.7 [6], the 50% inhibitory concentration (IC50) is 2.9 µM.
For the molecule `CCN/C(=N/c1ccc(-c2ccccc2)cc1)SC(C)C`, the “iNOS protein expression inhibition” value with RAW264.7 [3] is “Active”. In the series on RAW264.7 [4], the Activity result is given as “Non-toxic”. In addition, the outcome in the series with RAW264.7 [5] was Active. In the series on RAW264.7 [7], the inhibition at 5 µM is 13%. In addition, the inhibition at 50 µM with RAW264.7 [1] turned out to be 96%. Also, the inhibition at 20 µM in the series on RAW264.7 [2] was 85%. For the same molecule, the IC50 with RAW264.7 [6] was found to be 11.2 µM.
`CC(C)S/C(N)=N\c1ccc(OCCn2c3ccccc3c3ccccc32)cc1`: the inhibition at 50 µM in the series on RAW264.7 [1] came to 30%. Moreover, the inhibition at 20 µM in the series with RAW264.7 [2] is 22%.
Taken in the same sequence, the figures for `CS/C(N)=N\c1ccc(OCCn2c3ccccc3c3ccccc32)cc1` were 24% and 22%.
For `CCN/C(=N/c1ccc(OCCn2c3ccccc3c3ccccc32)cc1)SCc1ccc(C(=O)OC)cc1`, the inhibition at 50 µM with RAW264.7 [1] is 17%. In addition, the inhibition at 20 µM with RAW264.7 [2] is 14%.
For `CCN/C(=N/c1ccc(C)cc1)SC(C)C` the same measures were 14% and less than 10%.
Consider `COc1cc(/C=C/C(=O)CC(=O)/C=C/c2ccc(O)c(OC)c2)ccc1O` [CURCUMIN], for which the Activity entry in the series with RAW264.7 [4] was “Non-toxic”. Also, in the series on RAW264.7 [5], the result was Active. In the series with RAW264.7 [8], the inhibition entry was “Active”.
On to `CCNC(=S)Nc1ccc(O)cc1`, for which the inhibition at 50 µM in the series with RAW264.7 [1] amounted to 20%. The inhibition at 20 µM with RAW264.7 [2] is less than 10%.
Turning to `CCNC(=S)Nc1ccc(Cl)cc1`, the inhibition at 50 µM in the series on RAW264.7 [1] stood at 11%. Also, in the series with RAW264.7 [2], the inhibition at 20 µM is less than 10%.
Consider `CCCc1ccc(NC(=S)NCC)cc1`, for which, in the series with RAW264.7 [1], the inhibition at 50 µM stood at 23%. Moreover, in the series with RAW264.7 [2], the inhibition at 20 µM is less than 10%.
Taken in the same sequence, the figures for `CCN/C(=N/c1ccc(OCCn2c3ccccc3c3ccccc32)cc1)SCc1ccccc1` were 33% and 31%.
Taken in the same sequence, the figures for `CCN/C(=N/c1ccc(OCCn2c3ccccc3c3ccccc32)cc1)SCc1ccc(F)cc1` were 40% and 36%.
On to `CCCc1ccc(/N=C(/NCC)SC(C)C)cc1`, for which the inhibition at 50 µM with RAW264.7 [1] worked out at 71%. The inhibition at 20 µM with RAW264.7 [2] was less than 10%.
Taken in the same sequence, the figures for `CCS/C(N)=N\c1ccc(OCCn2c3ccccc3c3ccccc32)cc1` were 64% and 32%.
Taken in the same sequence, the figures for `CCNC(=S)Nc1ccc(OCC)cc1` were 12% and less than 10%.
For `CCN/C(=N/c1ccc(Cl)cc1)SC(C)C` the same measures were 62% and less than 10%.
Regarding `CCN/C(=N/c1ccc(OCCn2c3ccccc3c3ccccc32)cc1)SC(C)C`, the “iNOS protein expression inhibition” value in the series with RAW264.7 [3] was “Active”. Further, in the series on RAW264.7 [4], the Activity entry is “Non-toxic”. Further, the result with RAW264.7 [5] and with RAW264.7 [10] was Active. Further, the inhibition entry in the series on RAW264.7 [9] is “Active”. In addition, the inhibition at 20 µM in the series with RAW264.7 [2] was 48%. Besides, the inhibition at 5 µM with RAW264.7 [11] came to 79%. Moreover, in the series with RAW264.7 [6], the IC50 worked out at 1.3 µM.
Turning to `CCN/C(=N/c1ccc(OCC)cc1)SC(C)C`, the inhibition at 50 µM in the series with RAW264.7 [1] came to 22%. In the series on RAW264.7 [2], the inhibition at 20 µM is less than 10%.
For `CCNC(=S)Nc1ccc(-c2ccccc2)cc1` the same measures were 23% and less than 10%.
On to `CCN/C(=N/c1ccc(OCCn2c3ccccc3c3ccccc32)cc1)SCc1ccc(C(=O)O)cc1`, for which, in the series with RAW264.7 [3], the “iNOS protein expression inhibition” value is “Active”. Besides, in the series on RAW264.7 [4], the Activity result is given as “Non-toxic”. For the same molecule, in the series on RAW264.7 [5], the outcome was Active. Also, the inhibition at 5 µM in the series with RAW264.7 [7] came out at 39%. In series [12], the SC50 amounted to 14 µM. Also, the inhibition at 50 µM in the series with RAW264.7 [1] was 100%. In the series with RAW264.7 [2], the inhibition at 20 µM came out at 90%. In addition, in the series on RAW264.7 [6], the concentration for half-maximal inhibition (IC50) was found to be 5.3 µM.
